Activity calls are given as the source filed them.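 The calls were made as follows, unless noted: active = visually confirmed hit in the image check and inhibition above 20%; inconclusive = visually confirmed hit but inhibition not above 20%; inactive = no visual hit in the image check.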

A short description of experiment [1]: inhibitors of TNFa-induced NFkB p65 translocation, primary screen, imaging, HUVEC, MLSMR starter and 10KST1 sets (AID 438;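 active = inhibition above 20% together with a positive visual image hit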;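 also: compound added about 3h40 before a 20 min TNFalpha stimulation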;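 as to inhibition: signal is the nuclear over cytoplasmic p65 intensity ratio per well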). The conditions noted are these: HUVEC TNFa-induced p65 nuclear translocation; cell count: measured here: nuclei count (cytotoxicity indicator), at 2.08 µM; inhibition: at 2 µM, stronger effect = higher value, 0% TNFa-plus-vehicle, 100% no-TNFa wells.

Experiment [2] is described as follows: inhibitors of E-selectin induction by TNFa, primary screen, imaging, HUVEC, immunofluorescence, MLSMR starter and 10KST1 sets (AID 487).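 As to inhibition: signal is fraction of cell area covered by stained E-selectin grains.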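 As to nuclei count: 100% = median nuclei count of all wells on the same plate.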 The conditions noted are these: HUVEC TNFalpha-induced E-selectin immunofluorescence imaging, at 2 µM; inhibition: stronger effect = higher value; nuclei count: measured here: cell number, toxicity.
A short description of experiment [3]: DUSP6 inhibitors restoring Erk phosphorylation by chemical complementation, primary imaging in DUSP6-transfected HeLa (AID 609;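 active = compounds giving at least 50% inhibition in the cell-based MKP-3 phosphatase rescue imaging test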;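 as to inhibition: phospho-Erk level distribution per well compared with pooled transfected vehicle control wells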). The conditions noted are these: HeLa MKP-3 transfected, phospho-Erk imaging KS statistic, at 10 µM, cells stimulated with TPA for 15 min.
The target of experiment [4] is Dual specificity protein phosphatase 6 (Homo sapiens) (UniProt Q16828). The description is as above. The conditions noted are these: HeLa MKP-3 transfected, phospho-Erk imaging KS statistic; at 10 µM; stronger effect = higher value; cells stimulated with TPA for 15 min.
Experiment [5] deals with Voltage-gated potassium channel subunit beta-2 (Rattus norvegicus) (UniProt P62483). The experiment can be described thus: KvBeta enzyme negative modulators, primary screen, biochemical, NADPH fluorescence (AID 622;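 active = fluorescence slope higher than the sample average by over 3 SD, cut at about -0.22 in these data, passing the limit was not always enough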;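 also: slope of raw intensity against log time taken from 70 to 1610 s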). The conditions noted are these: recombinant KvBeta, 4-cyanobenzaldehyde reduction, at 10 µM, stronger effect = higher value.
The target is the same in experiment [6]. Briefly: KvBeta positive modulators, primary screen, biochemical, NADPH fluorescence (AID 623;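 active = NADPH fluorescence slope more negative than the mean of all samples by about 3 SD, 99.7% confidence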;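 also: fluorescence intensity change per second fitted from 20 to 320 s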). The conditions noted are these: Recombinant KvBeta, NADPH fluorescence decrease slope, 10 min; at 10 µM; stronger effect = lower value.
Experiment [7] concerns the target Alpha-2C adrenergic receptor (Homo sapiens) (UniProt P18825). Briefly: modulators of alpha2C/GIRK thallium flux, primary screen, cell-based, HEK293 alpha2C/GIRK1/2 (AID 624;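 active = fluorescence slope after compound addition differing from the mean of all screened samples at 99.7% confidence, in either direction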;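 also: slope of fluorescence ratio to pre-addition baseline per second over 15 to 24 s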). The conditions noted are these: thallium flux BTC fluorescence, at 10 µM, actives lie on both sides.
The nature of experiment [8]: inhibitors of larval lipid processing in zebrafish, primary screen, whole organism, PED6 fluorescence, gall bladder and intestine (AID 686;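 active = a full or partial loss of lipid-probe fluorescence in the fish gall bladder, intestine or both, judged by eye; inactive = no fluorescence loss, or compound toxic to the fish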;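 also: larvae 5 to 7 days old with five fish per well; signal comes from phospholipase A2 cleavage of quenched PED6 carried via bile; overnight exposure to compound and PED6 before scoring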). The conditions noted are these: Zebrafish larvae PED6 lipid processing, fluorescence scoring; screened at 20 µM (by protocol). In a few lines:
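Doses: 20 µM single dose. Test system: live zebrafish larvae aged 5-7 days, whole organism. Quantity: five larvae per well. Measured by: By-eye fluorescence microscopy. Reagent: ingested quenched lipid PED6 at 100 nM. Read-out: visual per-well fluorescence inhibition score. Times: overnight exposure of larvae to compound plus PED6.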

Experiment [9] in a line: inhibitors of Chlamydomonas gravitaxis, primary screen, whole organism, Chlamydomonas reinhardtii, WT vs cilia-less mutant, absorbance, 96-well (AID 463189;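 active = inhibition at or above 50% relative to wild type and mutant plate controls; inactive = inhibition below 50%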;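 also: 0% = wild type cc124 cells in DMSO and 100% = ciliumless bld1 mutant cells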). The conditions noted are these: OD600 absorbance, 2 days, at 10 µM, stronger effect = higher value.
Where [10] appears, read: measured here: cell density z-score.
Setting [11] is: measured here: nuclear c-Myc green intensity z-score.
The mark [12] stands for this setting: measured here: nuclear pErk red intensity z-score, stronger effect = higher value.

Sequence of Alpha-2C adrenergic receptor (Homo sapiens) (P18825 whole entry, looked up): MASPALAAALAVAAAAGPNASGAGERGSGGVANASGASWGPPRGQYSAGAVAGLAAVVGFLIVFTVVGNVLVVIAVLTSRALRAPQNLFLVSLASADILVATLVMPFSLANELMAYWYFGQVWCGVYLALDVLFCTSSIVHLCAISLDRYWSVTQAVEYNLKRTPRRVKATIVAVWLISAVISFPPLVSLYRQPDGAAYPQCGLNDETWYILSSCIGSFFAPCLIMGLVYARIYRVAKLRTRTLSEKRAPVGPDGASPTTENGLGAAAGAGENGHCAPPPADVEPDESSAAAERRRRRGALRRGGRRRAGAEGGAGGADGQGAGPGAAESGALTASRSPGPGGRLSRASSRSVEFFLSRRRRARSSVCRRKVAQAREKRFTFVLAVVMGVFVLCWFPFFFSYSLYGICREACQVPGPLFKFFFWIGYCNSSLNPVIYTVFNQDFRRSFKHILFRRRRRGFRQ
Sequence of Dual specificity protein phosphatase 6 (Homo sapiens) (Q16828 whole entry, looked up): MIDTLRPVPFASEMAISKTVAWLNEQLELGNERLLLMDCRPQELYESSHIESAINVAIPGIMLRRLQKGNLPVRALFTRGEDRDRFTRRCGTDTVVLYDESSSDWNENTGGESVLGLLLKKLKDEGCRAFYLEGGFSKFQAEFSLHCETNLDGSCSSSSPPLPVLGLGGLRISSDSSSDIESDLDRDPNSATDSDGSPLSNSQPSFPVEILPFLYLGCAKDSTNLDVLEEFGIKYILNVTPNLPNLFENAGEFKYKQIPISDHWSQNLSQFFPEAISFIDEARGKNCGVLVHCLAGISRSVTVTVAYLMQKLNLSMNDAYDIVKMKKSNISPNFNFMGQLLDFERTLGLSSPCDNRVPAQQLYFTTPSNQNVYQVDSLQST
Sequence of Voltage-gated potassium channel subunit beta-2 (Rattus norvegicus) (P62483 whole entry, looked up): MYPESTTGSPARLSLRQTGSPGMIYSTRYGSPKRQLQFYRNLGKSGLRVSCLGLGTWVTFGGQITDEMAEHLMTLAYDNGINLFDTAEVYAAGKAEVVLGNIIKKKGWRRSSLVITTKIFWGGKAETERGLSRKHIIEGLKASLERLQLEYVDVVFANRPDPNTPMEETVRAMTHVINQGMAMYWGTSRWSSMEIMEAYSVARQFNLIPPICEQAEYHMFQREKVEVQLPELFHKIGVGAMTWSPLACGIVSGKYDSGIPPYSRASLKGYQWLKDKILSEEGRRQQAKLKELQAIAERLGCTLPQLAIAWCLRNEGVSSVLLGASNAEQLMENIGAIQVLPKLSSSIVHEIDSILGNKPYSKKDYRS

As for `CCOC(=O)C1=C(C)NC(SCC(=O)Nc2nc(C)cs2)=C(C#N)C1c1cccs1` (stereo unspecified), the cell count in [1] turned out to be 540. For the same compound, the inhibition (commonly the relative decrease from the control value, in per cent) in experiment [1] is -13.4% (inactive); in [2], -57.8% (inactive); in experiment [4], -7.28% (inactive); in experiment [9] it was 2.72% (inactive). Besides, the nuclei count in [2] turned out to be 106%. Further, the z-score is 1.78 in experiment [3] (setting [10]), -0.812 in experiment [3] (setting [11]) and -0.565 in experiment [3] (setting [12]). The fluorescence slope in experiment [5] is -0.472 (inactive). In experiment [6], the NADPH fluorescence slope is 6.5e-06 (inactive). Further, the slope in [7] was 0.006 (inactive). For the same compound, the compound was called inactive in experiment [8].

Regarding `COCCOC(=O)C1=C(C)NC(SCC(=O)NC(C)(C)C)=C(C#N)C1c1ccco1` (stereo unspecified), the cell count in experiment [1] was 364. Moreover, the inhibition is -11.5% (inactive) in [1], -124% (inactive) in experiment [2], 7.48% (inactive) in experiment [4] and 27.7% (inactive) in [9]. Besides, the nuclei count in [2] was determined as 121%. In addition, the figures for the z-score in [3] (setting [10]), in experiment [3] (setting [11]) and in experiment [3] (setting [12]) were 0.297, -0.0811 and -0.28, respectively. In addition, the fluorescence slope in [5] is -0.397 (inactive). Moreover, the NADPH fluorescence slope in experiment [6] was -4e-05 (inactive). Besides, the slope in [7] is 0.00427 (inactive). In addition, the outcome in experiment [8] was “inactive; toxic”.

As for `CC(=O)C1=C(O)C(=O)N(Cc2cccnc2)C1c1ccccc1Cl` (stereo unspecified), in experiment [1], the cell count amounted to 645. Moreover, the inhibition was -3.5% (inactive) in experiment [1], -41.7% (inactive) in [2], 31.1% (inactive) in experiment [4] and 10.6% (inactive) in experiment [9]. Also, the nuclei count in [2] is 140%. Besides, the results for the z-score in experiment [3] (setting [10]), in experiment [3] (setting [11]) and in experiment [3] (setting [12]) were 1.32, -1.67 and -1.62, respectively. The fluorescence slope in [5] is -0.49 (inactive). In experiment [6], the NADPH fluorescence slope is -0.000254 (inactive). The slope in [7] is 0.00582 (inactive). The result in experiment [8] was inactive.

`CCOc1ccc(-n2c3nc4ccccc4nc3c3c(=O)n(Cc4ccco4)cnc32)cc1`: the cell count in [1] was determined as 381. Besides, the inhibition in experiment [1] was -13% (inactive); in experiment [2] it was -105% (inactive); in experiment [4] it was -7.01% (inactive); in experiment [9] it was -0.886% (inactive). Also, in experiment [2], the nuclei count stood at 171%. In addition, the z-score in [3] (setting [10]) is 0.174; in [3] (setting [11]) it was 0.579; in experiment [3] (setting [12]), -1.27. Besides, the fluorescence slope in [5] is -0.417 (inactive). Also, in [6], the NADPH fluorescence slope was -0.000107 (inactive). Further, the slope in experiment [7] is 0.00519 (inactive). For the same compound, the result in experiment [8] was inactive.

Consider `COC(=O)CN(c1nc(C)c(Br)c(OC)n1)S(=O)(=O)c1ccc(C)cc1`, for which, in experiment [1], the cell count worked out at 598. Moreover, the inhibition in experiment [1] was 6.5% (inactive); in experiment [2] it was -10.9% (inactive); in experiment [4], 9.82% (inactive); in experiment [9], -5.5% (inactive). Besides, the nuclei count in experiment [2] turned out to be 142%. Also, the z-score in experiment [3] (setting [10]) was 0.877; in [3] (setting [11]), 0.344; in experiment [3] (setting [12]), 0.387. In addition, the fluorescence slope in experiment [5] is -0.379 (inactive). For the same compound, the NADPH fluorescence slope in experiment [6] is -2.1e-05 (inactive). Also, the slope in experiment [7] was 0.0055 (inactive). The compound was called inactive in experiment [8].

On to `CC1(C)Cc2c(C#N)c(NCCN3CCOCC3)nc(-c3ccco3)c2CO1`, for which the cell count in experiment [1] was 579. In addition, the inhibition in [1] is -8.4% (inactive); in experiment [2], -62.4% (inactive); in experiment [4], 26.5% (inactive); in experiment [9], 34% (inactive). This compound also displayed a nuclei count in experiment [2] of 149%. For the same compound, the figures for the z-score in [3] (setting [10]), in [3] (setting [11]) and in experiment [3] (setting [12]) were 0.114, 1.74 and -1.62, respectively. In addition, the fluorescence slope in [5] is -0.295 (inactive). Also, the NADPH fluorescence slope in experiment [6] was -3e-06 (inactive). In addition, the slope in experiment [7] is 0.00581 (inactive). Also, in experiment [8], the outcome was inactive.

As to `Nc1nnnn1CC(=O)OCc1cccc(Br)c1`, the cell count in experiment [1] was 351. Besides, the inhibition was -7.3% (inactive) in experiment [1], -43.6% (inactive) in experiment [2], 1.42% (inactive) in experiment [4] and -1.03% (inactive) in experiment [9]. Besides, in [2], the nuclei count came out at 167%. Besides, the z-score was 0.909 in experiment [3] (setting [10]), -0.848 in experiment [3] (setting [11]) and 1.13 in experiment [3] (setting [12]). Also, in [5], the fluorescence slope was -0.446 (inactive). In addition, the NADPH fluorescence slope in experiment [6] was -0.000151 (inactive). Moreover, in [7], the slope was 0.00561 (inactive). The outcome in experiment [8] was inactive.

The values are drawn from PubChem BioAssay.
